The record followed here is PMC3312100 (Frontiers in Systems Neuroscience, 2012).

“Also recorded” adds a separate entry of the source.

Data set [1] can be described thus: Fluorescence characterization. It counts as physicochemical. The conditions noted are these: for Fluorescence emission intensity (in words): Figure 2, Appendix. The method in brief:
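Test compound was dissolved at 10 mM in buffer (12.5 mM MgCl2, 100 mM NaCl, 75 mM Tris/HCl, pH 7.4). Absorption and emission spectra were recorded on a fluorometer at room temperature. Emission spectra used 405 nm excitation.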

Data set [2] concerns the target human histamine H3 receptor (Homo sapiens, UniProt Q9Y5N1). The data set is described as follows: [3H]Nα-methylhistamine competition binding assay, membranes of HEK-293 cells. The note with it: for Selectivity for hH3R over hH1R and hH4R (in words): comparison of Ki values of Table 1. The method in brief: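 Membranes came from HEK-293 cells stably expressing recombinant hH3R, with protein measured by Bradford. They were incubated with 2 nM [3H]Nα-methylhistamine and test compound from 0.01 nM to 100 μM at seven concentrations. Non-specific binding was defined with 10 μM pitolisant. Values are means of at least three independent experiments, each in triplicate.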

human histamine H3 receptor, sequence (Q9Y5N1 whole entry): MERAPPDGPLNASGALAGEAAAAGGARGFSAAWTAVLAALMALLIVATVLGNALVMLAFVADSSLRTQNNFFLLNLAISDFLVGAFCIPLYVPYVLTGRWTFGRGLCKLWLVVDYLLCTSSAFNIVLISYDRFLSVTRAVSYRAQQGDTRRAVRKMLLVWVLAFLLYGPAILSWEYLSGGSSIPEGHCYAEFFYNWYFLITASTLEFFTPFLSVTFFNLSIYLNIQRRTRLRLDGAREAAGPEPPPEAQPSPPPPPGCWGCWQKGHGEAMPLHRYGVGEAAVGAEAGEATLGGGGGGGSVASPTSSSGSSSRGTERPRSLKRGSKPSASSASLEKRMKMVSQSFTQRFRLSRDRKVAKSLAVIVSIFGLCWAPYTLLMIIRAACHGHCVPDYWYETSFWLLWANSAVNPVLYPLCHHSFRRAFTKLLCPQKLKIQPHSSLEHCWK

Turning to `CN(C)c1ccc(/C=C2\CCc3cc(OCCCN4CCCCC4)ccc3C2=O)cc1` [Compound 3, (E)-2-(4-(Dimethylamino)benzylidene)-6-(3-(piperidin-1-yl)propoxy)-1-tetralone], the “Area of the fluorescence spectrum of emission” value (shortened to “Area”) in data set [1] is recorded as “yellow area”.

On to `CN(C)c1ccc(/C=C2\CCc3ccc(OCCCN4CCCCC4)cc3C2=O)cc1` [Compound 4, (E)-2-(4-(Dimethylamino)benzylidene)-7-(3-(piperidin-1-yl)propoxy)-1-tetralone], for which the “Area” value in data set [1] is “yellow area”.

As to `CN(C)c1ccc(/C=C/C=C2\CCc3cc(OCCCN4CCCCC4)ccc3C2=O)cc1` [Compound 5, (E)-2-((E)-3-(4-(Dimethylamino)phenyl)allylidene)-6-(3-(piperidin-1-yl)propoxy)-1-tetralone], the “Fluorescence emission intensity (in words)” value in data set [1] is “emits more intensive”. In addition, the “Selectivity for hH3R over hH1R and hH4R (in words)” value (from here on “Selectivity for hH3R”) in data set [2] was “less selective chalcone; also recorded: not as selective as compound 9”.

As for `O=C1CCCc2ccc(OCc3ccc(OCCCN4CCCCC4)cc3)cc21` [Compound 8, 7-(4-(3-(Piperidin-1-yl)propoxy)benzyloxy)-1-tetralone], the “Selectivity for hH3R” value in data set [2] is listed as “one of the highest selectivity”.

For the compound `CN(C)c1ccc(/C=C2\CCc3cc(OCc4ccc(OCCCN5CCCCC5)cc4)ccc3C2=O)cc1` [Compound 9, (E)-2-(4-(Dimethylamino)benzylidene)-6-(4-(3-(piperidin-1-yl)propoxy)benzyloxy)-1-tetralone], in data set [1], the “Area” value is given as “yellow area” and the “Fluorescence emission intensity (in words)” value is “most intense compound; also recorded: highest intensity of all synthesized compounds”. Moreover, in data set [2], the “Affinity at the human histamine H3 receptor (in words)” value was “highest affinity”; the “Selectivity for hH3R” value was “most selective compound in the fluorescent chalcone series; also recorded: most human histamine H3 receptor selective”.

For `CN(C)c1ccc(/C=C2\CCc3ccc(OCc4ccc(OCCCN5CCCCC5)cc4)cc3C2=O)cc1` [Compound 10, (E)-2-(4-(Dimethylamino)benzylidene)-7-(4-(3-(piperidin-1-yl)propoxy)benzyloxy)-1-tetralone], the “Area” value in data set [1] is listed as “yellow area”.
